ChEMBL document CHEMBL1142636 (2000)
In brackets after ≈: the same amount, converted by molar mass.

How the values were obtained:
SK-MEL-5 = assay: Growth inhibition of human SK-MEL-5 cells; format: functional; details: for EC50: read-out: ED50 (the source's name)
How it was run: (§1)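 Tested at the NCI in its human disease-oriented in vitro screen of 60 tumour cell lines, following the Monks et al. methods. Activity is expressed as GI50, given as log molar values.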

COLO 205 = assay: Growth inhibition of human COLO205 cells; format: functional; details: for EC50: read-out: ED50 (the source's name)
KB = assay: Growth inhibition of human KB cells; format: functional; details: read-out: ED50 (the source's name)
How it was run: (§2)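 In-house cytotoxicity assay following an NCI protocol, run on a panel of human tumour lines: KB nasopharyngeal epidermoid carcinoma and HCT-8 ileocecal adenocarcinoma. Potency is reported as ED50 in µg/mL.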

HCT-8 = assay: Growth inhibition of human HCT8 cells; format: functional; details: read-out: ED50 (the source's name); how it was run: as §2
UO-31 = assay: Growth inhibition of human UO31 cells; format: functional; how it was run: as §1
TK-10 = assay: Growth inhibition of human TK10 cells; format: functional; how it was run: as §1
SN12C = assay: Growth inhibition of human SN12C cells; format: functional; how it was run: as §1
ACHN = assay: Growth inhibition of human ACHN cells; format: functional
786-0 = assay: Growth inhibition of human 786-0 cells; format: functional
SK-OV-3 = assay: Growth inhibition of human SK-OV-3 cells; format: functional; how it was run: as §1
[1] = Growth inhibition of human OVACR8 cells; format: functional
[2] = Growth inhibition of human OVACR5 cells; format: functional
[3] = Growth inhibition of human […] cells; format: functional
IGROV-1 = assay: Growth inhibition of human IGROV1 cells; format: functional
UACC-62 = assay: Growth inhibition of human UACC62 cells; format: functional; how it was run: as §1
SK-MEL-28 = assay: Growth inhibition of human SK-MEL-28 cells; format: functional; how it was run: as §1
SK-MEL-2 = assay: Growth inhibition of human SK-MEL-2 cells; format: functional; how it was run: as §1
M19-MEL = assay: Growth inhibition of human M19-MEL cells; format: functional
M14 = assay: Growth inhibition of human M14 cells; format: functional
Malme-3M = assay: Growth inhibition of human MALME-3M cells; format: functional
LOX IMVI = assay: Growth inhibition of human LOX IMVI cells; format: functional
U-251 = assay: Growth inhibition of human U251 cells; format: functional; how it was run: as §1
SNB-75 = assay: Growth inhibition of human SNB75 cells; format: functional; how it was run: as §1
SNB-19 = assay: Growth inhibition of human SNB19 cells; format: functional; how it was run: as §1
SF-539 = assay: Growth inhibition of human SF539 cells; format: functional; how it was run: as §1
SF-268 = assay: Growth inhibition of human SF268 cells; format: functional; how it was run: as §1
SW-620 = assay: Growth inhibition of human SW620 cells; format: functional; how it was run: as §1
KM-20L2 = assay: Growth inhibition of human KM20L2 cells; format: functional
KM12 = assay: Growth inhibition of human KM12 cells; format: functional
HT-29 = assay: Growth inhibition of human HT29 cells; format: functional
HCT-15 = assay: Growth inhibition of human HCT15 cells; format: functional
HCT-116 = assay: Growth inhibition of human HCT116 cells; format: functional
HCC 2998 = assay: Growth inhibition of human HCC2998 cells; format: functional
DLD-1 = assay: Growth inhibition of human DLD1 cells; format: functional
DMS-273 = assay: Growth inhibition of human DMS273 cells; format: functional
[4] = Growth inhibition of human DMS144 cells; format: functional
[5] = Growth inhibition of human LXFL529 cells; format: functional; details: LXFL 529
NCI-H522 = assay: Growth inhibition of human NCI-H522 cells; format: functional
NCI-H460 = assay: Growth inhibition of human NCI-H460 cells; format: functional
NCI-H322M = assay: Growth inhibition of human NCI-H322M cells; format: functional
NCI-H226 = assay: Growth inhibition of human NCI-H226 cells; format: functional
HOP-92 = assay: Growth inhibition of human HOP92 cells; format: functional
HOP-62 = assay: Growth inhibition of human HOP62 cells; format: functional
A549 = assay: Growth inhibition of human A549 cells; format: functional
SR = assay: Growth inhibition of human SR cells; format: functional; how it was run: as §1
[6] = Growth inhibition of human RPMI8266 cells; format: functional
MOLT-4 = assay: Growth inhibition of human MOLT4 cells; format: functional
K562 = assay: Growth inhibition of human K562 cells; format: functional
[7] = Growth inhibition of human HL60(TB) cells; format: functional, HL-60(TB); details: HL-60
CCRF-CEM = assay: Growth inhibition of human CCRF-CEM cells; format: functional
HOP-18 = assay: Growth inhibition of human HOP18 cells; format: functional

## COc1ccc2[nH]c3c(c2c1)C(=O)C=C(C)C3=O
SK-MEL-5
  EC50: 6.22 µg/mL (≈ 25.8 µM)
COLO 205
  EC50: > 20 µg/mL
KB
  EC50: 5.08 µg/mL (≈ 21.1 µM)
HCT-8
  EC50: 6.03 µg/mL (≈ 25 µM)

## COc1ccc2c3c([nH]c2c1)C(=O)C=C(C)C3=O
SK-MEL-5
  EC50: 7.25 µg/mL (≈ 30.1 µM)
COLO 205
  EC50: > 20 µg/mL
KB
  EC50: > 20 µg/mL
HCT-8
  EC50: > 20 µg/mL

## CC1=CC(=O)c2[nH]c3ccc(Cl)cc3c2C1=O
SK-MEL-5
  EC50: 0.83 µg/mL (≈ 3.38 µM)
COLO 205
  EC50: > 20 µg/mL
KB
  EC50: 4.39 µg/mL (≈ 17.9 µM)
HCT-8
  EC50: 6.45 µg/mL (≈ 26.3 µM)

## COc1ccc2[nH]c3c(c2c1)C(=O)C(C)=CC3=O
SK-MEL-5
  EC50: 0.55 µg/mL (≈ 2.28 µM)
COLO 205
  EC50: 0.87 µg/mL (≈ 3.61 µM)
KB
  EC50: 0.76 µg/mL (≈ 3.15 µM)
HCT-8
  EC50: 7.91 µg/mL (≈ 32.8 µM)

## COc1cc(Cn2c3ccccc3c3cc(C)cc(OC)c32)cc2c1[nH]c1ccccc12
UO-31
  GI50: 25.1 µM
TK-10
  GI50: 25.1 µM
SN12C
  GI50: 25.1 µM
ACHN
  GI50: 12.3 µM
786-0
  GI50: 25.1 µM
SK-OV-3
  GI50: 25.1 µM
[1]
  GI50: 10.5 µM
[2]
  GI50: 25.1 µM
[3]
  GI50: 10.2 µM
IGROV-1
  GI50: 25.1 µM
UACC-62
  GI50: 15.1 µM
SK-MEL-5
  GI50: 25.1 µM
SK-MEL-28
  GI50: 25.1 µM
SK-MEL-2
  GI50: 25.1 µM
M19-MEL
  GI50: 25.1 µM
M14
  GI50: 6.31 µM
Malme-3M
  GI50: 25.1 µM
LOX IMVI
  GI50: 8.13 µM
U-251
  GI50: 25.1 µM
SNB-75
  GI50: 22.9 µM
SNB-19
  GI50: 25.1 µM
SF-539
  GI50: 9.77 µM
SF-268
  GI50: 17.4 µM
SW-620
  GI50: 13.5 µM
KM-20L2
  GI50: 15.5 µM
KM12
  GI50: 10.2 µM
HT-29
  GI50: 17 µM
HCT-15
  GI50: 17 µM
HCT-116
  GI50: 25.1 µM
HCC 2998
  GI50: 25.1 µM
DLD-1
  GI50: 25.1 µM
COLO 205
  GI50: 25.1 µM
DMS-273
  GI50: 15.1 µM
[4]
  GI50: 20 µM
[5]
  GI50: 17 µM
NCI-H522
  GI50: 5.37 µM
NCI-H460
  GI50: 10.7 µM
NCI-H322M
  GI50: 25.1 µM
NCI-H226
  GI50: 17 µM
HOP-92
  GI50: 5.37 µM
HOP-62
  GI50: 6.61 µM
A549
  GI50: 23.4 µM
SR
  GI50: 16.6 µM
[6]
  GI50: 25.1 µM
MOLT-4
  GI50: 8.51 µM
K562
  GI50: 9.77 µM
[7]
  GI50: 12.3 µM
CCRF-CEM
  GI50: 12 µM

## CC(C)=CCCC1(C)C=Cc2c(c(C)cc3c2[nH]c2cc(O)ccc23)O1 (stereo not given)
NCI-H522
  GI50: 6.76 µM
HOP-18
  GI50: 7.41 µM
MOLT-4
  GI50: 0.00324 µM
MOLT-4; read-out: pTGI
  TGI: > 25.1 µM

## CC1=CC(=O)c2c([nH]c3ccc(F)cc23)C1=O
SK-MEL-5
  EC50: 5.5 µg/mL (≈ 24 µM)
COLO 205
  EC50: 4.5 µg/mL (≈ 19.6 µM)
KB
  EC50: 2.03 µg/mL (≈ 8.86 µM)
HCT-8
  EC50: 4.76 µg/mL (≈ 20.8 µM)

## CC1=CC(=O)c2[nH]c3ccc(C)cc3c2C1=O
SK-MEL-5
  EC50: 0.66 µg/mL (≈ 2.93 µM)
COLO 205
  EC50: 3.52 µg/mL (≈ 15.6 µM)
KB
  EC50: 0.92 µg/mL (≈ 4.08 µM)
HCT-8
  EC50: 6.49 µg/mL (≈ 28.8 µM)

## COc1cccc2c3c([nH]c12)C(=O)C(C)=CC3=O
SK-MEL-5
  EC50: 5.5 µg/mL (≈ 22.8 µM)
COLO 205
  EC50: 5.18 µg/mL (≈ 21.5 µM)
KB
  EC50: 0.92 µg/mL (≈ 3.81 µM)
HCT-8
  EC50: 4.7 µg/mL (≈ 19.5 µM)
